Converted amounts (≈) assume the structure as drawn.
Experiments:
Sporothrix schenckii = assay: Antifungal activity against Sporothrix schenckii incubated for 48 hrs by broth micro-dilution method; assay type: functional
In short: (§1)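 Broth microdilution per NCCLS guidelines in RPMI 1640 buffered with MOPS; starting inoculum 1–5 × 10^3 CFU/mL; plates incubated at 35 °C, MIC read after 48 h.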

[1] = Stability in simulated vaginal fluid at pH 4.2 at 200 ng/ml by LC-MS/MS method; conditions: buffer
[2] = Terminal half life in New-Zealand rabbit at 33 mg/kg dosed through vaginal administration by LC-MS/MS method; assay type: ADME, organism-based, Oryctolagus cuniculus; conditions: in vivo, read-out: beta t1/2 (converted)
In short: (§2)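 Female New Zealand rabbits received a single vaginal dose of 33 mg/kg. Drug in plasma was quantified by LC-MS/MS on a C18 column with phenacetin as internal standard. For each plasma sample (50 µL), 200 µL of internal-standard solution (200 ng/mL phenacetin in acetonitrile) was added. Samples were mixed, centrifuged at 13,000 rpm for 20 min, and the supernatant injected. The method was validated to FDA bioanalytical criteria.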

Cryptococcus neoformans = assay: Antifungal activity against Cryptococcus neoformans incubated for 48 hrs by broth micro-dilution method; assay type: functional; in short: as §1
Aspergillus fumigatus = assay: Antifungal activity against Aspergillus fumigatus incubated for 48 hrs by broth micro-dilution method; assay type: functional; in short: as §1
[3] = Tmax in New-Zealand rabbit at 33 mg/kg dosed through vaginal administration by LC-MS/MS method; assay type: ADME, organism-based, Oryctolagus cuniculus; conditions: in vivo; in short: as §2
Candida albicans = assay: Antifungal activity against Candida albicans incubated for 48 hrs by broth micro-dilution method; assay type: functional; in short: as §1
[4] = system: Trichophyton mentagrophytes; assay: Antifungal activity against Trichophyton mentagrophytes incubated for 48 hrs by broth micro-dilution method; assay type: functional; in short: as §1
Oryctolagus cuniculus [5] = assay: Apparent […] volume of distribution in New-Zealand rabbit at 33 mg/kg dosed through vaginal administration by LC-MS/MS method; assay type: ADME, organism-based; conditions: in vivo; in short: as §2
Trichomonas vaginalis [6] = assay: Anti-trichomonas activity against MTZ-susceptible Trichomonas vaginalis incubated for 3 to 48 hrs by trypan blue exclusion assay; assay type: functional
In short: (§3)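 Trichomonas vaginalis trophozoites (5 × 10^4/L as printed) in TYM medium; DMSO stocks (100.0 mg/mL) serially diluted in TYM to 0.1 mg/mL, DMSO/TYM vehicle controls. Anaerobic incubation at 37 °C; viability checked 3–48 h by microscopy (200×) with trypan blue exclusion. MIC = lowest concentration killing all cells within 48 h.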

[7] = Cmax in New-Zealand rabbit at 33 mg/kg dosed through vaginal administration by LC-MS/MS method; assay type: ADME, organism-based, Oryctolagus cuniculus; set-up: dose 33 mg/kg; conditions: in vivo; in short: as §2
[8] = Spermicidal activity in liquefied human semen assessed as reduction in motile spermatozoa incubated at 37 degC for 30 mins; assay type: functional, Sperm
In short: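 Compounds dissolved in minimal DMSO, diluted with 0.85% saline to 1.0% test solution; liquefied human semen mixed 1:5 with test solution, vortexed 10 s; motile sperm scored by phase-contrast microscopy over 60 s in five fields. MEC = lowest concentration immobilizing 100% of sperm, still immotile after dilution with nutrient medium.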

[9] = AUC (0 to infinity) in New-Zealand rabbit at 33 mg/kg dosed through vaginal administration by LC-MS/MS method; assay type: ADME, organism-based, Oryctolagus cuniculus; set-up: dose 33 mg/kg, time infinity; conditions: in vivo; in short: as §2
Trichomonas vaginalis [10] = assay: Anti-trichomonas activity against MTZ-resistant Trichomonas vaginalis incubated for 3 to 48 hrs by trypan blue exclusion assay; assay type: functional; in short: as §3
Oryctolagus cuniculus [11] = assay: Drug level in plasma of New-Zealand rabbit at 33 mg/kg dosed through vaginal administration by LC-MS/MS method; assay type: ADME, organism-based; conditions: in vivo, other; in short: as §2
Candida parapsilosis = assay: Antifungal activity against Candida parapsilosis ATCC 22019 incubated for 48 hrs by broth micro-dilution method; assay type: functional; conditions: Lodderomyces parapsilosis, ATCC 22019, 48 h; in short: as §1

CCCCCCCCCc1ccc(OCCOCCOCCOCCOCCOCCOCCOCCOCCO)cc1 [NONOXYNOL 9] showed an MIC (Sporothrix schenckii) greater than 81.2 µM, a Stability [1] greater than 1 h and a half-life [2] of 1.59 h. For the same compound, the MIC (Cryptococcus neoformans) was greater than 81.2 µM, the MIC (Aspergillus fumigatus) was greater than 81.2 µM and the Tmax [3] was 1 h. The MIC (Candida albicans) was greater than 81.2 µM, the MIC [4] was greater than 81.2 µM and the Vd/F (Oryctolagus cuniculus [5]) was 7931.32 L/kg. For the same compound, the MIC (Trichomonas vaginalis [6]) was 81.2 µM (≈ 50.1 µg/mL), the Cmax [7] was 3.66 ng/mL and the MEC [8] was 0.05%. For the same compound, the minimal effective concentration ([8]; Homo sapiens, Sperm, Semen, 0.5 h, read-out: MEC) was 810 µM, the AUC(0-inf) [9] was 12.9 ng·h/mL and the MIC (Trichomonas vaginalis [10]) was 122 µM (≈ 75.1 µg/mL). For the same compound, the Drug uptake (Oryctolagus cuniculus [11]) was “Not Active” and the MIC (Candida parapsilosis) was greater than 81.2 µM.

Reference: ChEMBL document CHEMBL3612038, “N-Alkyl/aryl-4-(3-substituted-3-phenylpropyl)piperazine-1-carbothioamide as dual-action vaginal microbicides with reverse transcriptase inhibition” (Eur J Med Chem, 2015)
